The values below come from ChEMBL document CHEMBL1124898, “Novel agents effective against solid tumors: the diarylsulfonylureas. Synthesis, activities, and analysis of quantitative structure-activity relationships” (J Med Chem, 1990).

Series [1] is described as follows: Antitumor activity in vivo against the 6C3HED lymphosarcoma, dosed for 8 days at 300 mg/kg. The following applies: Mus musculus, 192 h.
A short description of series [2]: Antitumor activity in vivo against the 6C3HED lymphosarcoma dosed for 10 days at 300 mg/kg (ip dosing daily for 8 days). In kind it is functional. The following applies: Mus musculus, route intraperitoneal. Summed up: (§1)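 Tumor fragments (about 1–2 mm) implanted sc via trochar into a subaxillary site of syngeneic mice (C3H, C57BL/6, Balb/C or DBA/2) or Holtz rats. Groups were 7–10 randomized animals. Compound was suspended in 2.5% Emulphor in 0.9% saline and given orally by gavage or ip, usually from the day after implantation. Tumor volume versus untreated controls was measured one day after the final dose and reported as % inhibition. Scoring bands: +++ 95–100%, ++ 80–94%.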

Series [3] relates to CCRF-CEM. As to the kind of experiment: Concentration required to inhibit growth of CCRF-CEM cells in culture for 72 hr to 50% of control growth. Format: functional, cell-based. The following applies: Homo sapiens.
Series [4] has as its system CA-755. As to the kind of experiment: Antitumor activity in vivo expressed as percent of inhibition in CA-755-mammary adenocarcinoma tumor cell line. Format: functional, Mus musculus. The gist of the method: as §1
Series [5] can be described thus: Tested on X-5563 multiple myeloma and percent inhibition was determined at 100 mg/kg dosage administered for 10 days intraperitoneally. Format: functional. The following applies: Mus musculus, X5563, ip, 240 h, route intraperitoneal. The gist of the method: as §1
Series [6] in a line: Tested on 6 C3 HED lymphosarcoma and number of drug related deaths/total animals in treatment group was determined at 50 mg/kg dosage administered for 8 days perorally; 3/10. In kind it is ADME, organism-based. The arrangement: dose 50 mg/kg, route oral. Particulars: mouse, in vivo, po, 192 h.
For series [7], the system named is 6C3HED. Nature of the series: Antitumor activity in vivo expressed as percent of inhibition in 6C3HED-lymphosarcoma tumor cell line. Format: functional, Mus musculus. Summed up:
as §1

Series [8] concerns Lewis lung carcinoma cell line. As to the kind of experiment: Antitumor activity in vivo expressed as percent of inhibition in Lewis-lung carcinoma cell line. Format: functional, Mus musculus. The gist of the method:
as §1

Series [9] in a line: Tested on 6C3HED lymphosarcoma and percent inhibition was determined at 200 mg/kg dosage administered for 10 days intraperitoneally. Format: functional. Particulars: Mus musculus, ip, 240 h, route intraperitoneal. The gist of the method: as §1
Series [10] in a line: Tested on 6 C3 HED lymphosarcoma and number of drug related deaths/total animals in treatment group was determined at 200 mg/kg dosage administered for 10 days intraperitoneally; 1/10. Format: ADME, organism-based. The arrangement: dose 200 mg/kg, route intraperitoneal. Particulars: mouse, in vivo, ip, 240 h.
In series [11] the test system is B16. As to the kind of experiment: Antitumor activity in vivo and the activity was determined as percent increase in life span determined against B-16-melanoma (ascites) cell lines. Format: functional, Mus musculus. The gist of the method:
(§2)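 The ascites tumor inoculum of 1 × 10^6 cells was given ip to DBA/2 mice, and treatment started the next day. Compound was suspended in 2.5% Emulphor in 0.9% saline. Groups had 7–10 animals. %ILS = (MDD treated − MDD control)/MDD control × 100. Deaths before the control median day of death were counted as toxic. Values are optimal from at least two experiments.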

Series [12] can be described thus: Tested on 6 C3 HED lymphosarcoma and number of drug related deaths/total animals in treatment group was determined at 200 mg/kg dosage administered for 8 days perorally; 1/10. Particulars: mouse, in vivo, po, 192 h. In kind it is ADME, organism-based. The arrangement: dose 200 mg/kg, route oral.
Series [13] concerns Colon 26. Nature of the series: Antitumor activity in vivo expressed as percent of inhibition in C-26-colon carcinoma cell line. In kind it is functional, Mus musculus. The gist of the method:
as §1

A short description of series [14]: Tested on CA-755 mammary adenocarcinoma and percent inhibition was determined at 150 mg/kg dosage administered for 10 days intraperitoneally. Format: functional. The following applies: Mus musculus, CA-755, po, 240 h; in the assay text read “orally” for “intraperitoneally”. The gist of the method: as §1
For series [15], the system named is P1534J. As to the kind of experiment: Antitumor activity in vivo expressed as percent of inhibition in P1534J-lymphatic leukemia cell line. In kind it is functional, Mus musculus.
A short description of series [16]: Tested on X-5563 multiple myeloma and percent inhibition was determined at 150 mg/kg dosage administered for 10 days intraperitoneally. The following applies: Mus musculus, X5563, po, 240 h; in the assay text read “orally” for “intraperitoneally”. Format: functional. The gist of the method:
as §1

Series [17] is described as follows: Tested on 6C3HED lymphosarcoma and percent inhibition was determined at 200 mg/kg dosage administered for 8 days intraperitoneally. In kind it is functional. Particulars: Mus musculus, po, 192 h, in the assay text read “orally” for “intraperitoneally”. Summed up: as §1
For series [18], the system named is M-5 (Mus musculus). Nature of the series: Antitumor activity in vivo expressed as percent of inhibition in M-5-ovarian carcinoma cell line.
The nature of series [19]: Tested on 6C3HED lymphosarcoma and percent inhibition was determined at 50 mg/kg dosage administered for 8 days intraperitoneally. Particulars: Mus musculus, po, 192 h, in the assay text read “orally” for “intraperitoneally”. In kind it is functional. Summed up:
as §1

A short description of series [20]: Tested on 6 C3 HED lymphosarcoma and number of drug related deaths/total animals in treatment group was determined at 100 mg/kg dosage administered for 8 days intraperitoneally; 0/10. Format: ADME, organism-based. The arrangement: dose 100 mg/kg, route intraperitoneal. The following applies: mouse, in vivo, ip, 192 h.
Series [21] in a line: Tested on CA-755 mammary adenocarcinoma and percent inhibition was determined at 50 mg/kg dosage administered for 10 days intraperitoneally. Particulars: Mus musculus, CA-755, ip, 240 h, route intraperitoneal. In kind it is functional. Summed up: as §1
The test system of series [22] is YOSHIDA. Nature of the series: Antitumor activity in vivo expressed as percent of inhibition in Yoshida-sarcoma (rat) cell line. Format: functional. The gist of the method:
as §1

Series [23] has as its system B16. Nature of the series: Antitumor activity in vivo expressed as percent of inhibition in B-16-melanoma (solid) cell line. Format: functional, Mus musculus. The gist of the method:
as §1

Series [24] deals with X5563. Nature of the series: Antitumor activity in vivo expressed as percent of inhibition in X5563-plasma cell myeloma cell line. Format: functional, Mus musculus. The gist of the method: as §1
Series [25] deals with L1210. Nature of the series: Antitumor activity in vivo and the activity was determined as percent increase in life span determined against L1210V-lymphocytic leukemia tumor cell lines. Format: functional, Mus musculus. Summed up: as §2
The nature of series [26]: Antitumor activity in vivo against the 6C3HED lymphosarcoma dosed for 8 days at 200 mg/kg. The following applies: Mus musculus, 192 h.
Series [27] deals with C3H. As to the kind of experiment: Antitumor activity in vivo expressed as percent of inhibition in C3H-mammary adenocarcinoma cell line. Format: functional, Mus musculus. The gist of the method:
as §1

Series [28] in a line: Tested on 6C3HED lymphosarcoma and percent inhibition was determined at 100 mg/kg dosage administered for 8 days intraperitoneally. Format: functional. The following applies: Mus musculus, ip, 192 h, route intraperitoneal. The gist of the method:
as §1

Series [29] is described as follows: Tested on CA-755 mammary adenocarcinoma and percent inhibition was determined at 100 mg/kg dosage administered for 10 days intraperitoneally. Particulars: Mus musculus, CA-755, ip, 240 h, route intraperitoneal. Format: functional. The gist of the method: as §1
A short description of series [30]: Tested on X-5563 multiple myeloma and number of drug related deaths/total animals in treatment group was determined at 150 mg/kg dosage administered for 10 days orally; 3/10. The following applies: mouse, in vivo, po, 240 h.
The nature of series [31]: Tested on X-5563 multiple myeloma and number of drug related deaths/total animals in treatment group was determined at 100 mg/kg dosage administered for 10 days intraperitoneally; 1/7. Particulars: mouse, in vivo, ip, 240 h. In kind it is ADME, organism-based. The arrangement: dose 100 mg/kg, route intraperitoneal.
The subject of series [32] is P388. Nature of the series: Antitumor activity in vivo and the activity was determined as percent increase in life span determined against P388-lymphocytic leukemia tumor cell lines. In kind it is functional, Mus musculus. The gist of the method: as §2
Series [33] can be described thus: Antitumor activity in vivo against the 6C3HED lymphosarcoma dosed for 10 days at 275 mg/kg. Format: functional. The following applies: Mus musculus, 192 h, in the assay text read “8 days” for “10 days”. The gist of the method:
as §1

Series [34] can be described thus: Antitumor activity in vivo against the 6C3HED lymphosarcoma dosed for 10 days at 225 mg/kg. Particulars: Mus musculus, 192 h, in the assay text read “8 days” for “10 days”. Format: functional. Summed up: as §1
Series [35] in a line: Antitumor activity in vivo against the 6C3HED lymphosarcoma dosed for 8 days at 100 mg/kg. The following applies: Mus musculus, 192 h.
Series [36] concerns Rattus norvegicus. As to the kind of experiment: Hypoglycemic activity expressed as (Maximum reduction in blood glucose in mg/dL relative to predosing glucose level)/(time in hours at which maximum reduction occurred). Format: functional. The gist of the method: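 Fed male Sprague-Dawley rats (175–200 g), four per compound, received a single oral gavage dose of 200 mg/kg suspended in 5% acacia. Tail blood was sampled before dosing and at 1, 2, 3 and 5 h, and glucose was measured by glucose oxidase/peroxidase colorimetry. Each rat served as its own control. Value = maximum fall from predose glucose (mg/dL) divided by the hour at which that maximum occurred.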

Series [37] in a line: Antitumor activity in vivo against the 6C3HED lymphosarcoma dosed for 10 days at 150 mg/kg. In kind it is functional. Particulars: Mus musculus, 192 h, in the assay text read “dosed for 8 days” for “dosed for 10 days”. The gist of the method:
as §1

Each structure is given as a SMILES string. In brackets after ≈: the same amount, converted by molar mass. Where only a bound is given, the exact number is not on record here.

Broadly, the inhibition in vivo is the change of the read-out against control, counted positive when it falls. The low end stands for a response near the control, the high end for a response far below the control. For orientation: IC50 means the concentration that gives 50% inhibition. As for `Cc1ccc(S(=O)(=O)/N=C(\S)Nc2ccc(Cl)cc2)cc1`, the inhibition in vivo at 300 mg/kg in [1] turned out to be 35%; in series [2], 45%. Also, the IC50 in [3] came out at 12.9 µg/mL (≈ 37.8 µM).

The Inhibition is the drop in the measured response relative to a control, in per cent. Read a high Inhibition as strong suppression. `Cc1ccc(S(=O)(=O)NC(=O)Nc2ccc(C(F)(F)F)cc2)cc1`: the Inhibition was determined as 94% in series [4]; 100% in series [7]; 79% in series [8]; 94% in series [13]; 100% in series [15]; 94% in [18]. Moreover, the Inhibition in [22] is given as 94%; in series [23], less than 60%; in [24], 79%; in [27], 94%. Further, the figures for the inhibition in vivo at 100 mg/kg in [5], in series [28] and in series [29] were 64%, 81% and 13%, respectively. Also, the Toxic/total amounted to 3 in series [6]; 1 in [10]; 1 in [12]; 0 in series [20]; 3 in series [30]; 1 in series [31]. Moreover, the inhibition in vivo at 200 mg/kg was 49% in series [9], 100% in [17] and 100% in series [26]. Moreover, the Increase in life-span in series [11], in [25] and in series [32] was less than 50% in each case. For the same compound, the inhibition in vivo at 150 mg/kg stood at 94% in [14] and 77% in [16]. The inhibition in vivo at 50 mg/kg worked out at 84% in [19] and 87% in [21]. Moreover, in series [3], the IC50 worked out at 5.3 µg/mL (≈ 14.8 µM).

In the case of `Cc1ccc(S(=O)(=O)NC(=O)Nc2ccccc2)cc1`, in series [33], the inhibition in vivo at 275 mg/kg came out at 44%. Moreover, the IC50 in series [3] is more than 20 µg/mL.

Turning to `O=C(Nc1ccccc1)NS(=O)(=O)c1ccccc1`, in [34], testing at 225 mg/kg gave an inhibition in vivo of 35%. In addition, the IC50 in series [3] is more than 20 µg/mL.

The compound `O=C(Nc1ccc(Cl)cc1)NS(=O)(=O)c1ccc(Cl)cc1` had an inhibition in vivo at 100 mg/kg in series [35] of 100%. Further, half-maximal inhibition in series [3] (IC50) required 19.3 µg/mL (≈ 55.9 µM).

For the compound `O=C(Nc1ccc(C(F)(F)F)cc1)NS(=O)(=O)c1ccc(Cl)cc1`, in series [36], the Ratio turned out to be 0. Also, testing at 150 mg/kg in [37] gave an inhibition in vivo of 94%. This compound gave a half-maximal inhibitory concentration (IC50) in [3] of 5.8 µg/mL (≈ 15.3 µM).
